Laboratory results: ChEMBL document CHEMBL4017460, “A Tobramycin Vector Enhances Synergy and Efficacy of Efflux Pump Inhibitors against Multidrug-Resistant Gram-Negative Bacteria” (J Med Chem, 2017)
The source made the active and inactive calls. No cut-off for these calls is given here.

Key:
Pseudomonas aeruginosa [1] = test: Inhibition of RND efflux pump in Pseudomonas aeruginosa isolate P264-104354 assessed as potentiation of minocycline-induced antibacterial activity at 0.25 times antibacterial MIC after 18 to 24 hrs by checker board assay
In short: (§1)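 Checkerboard in MHB: antibiotic 2-fold diluted along one axis, test agent 2-fold diluted along the other. Overnight culture standardized to 0.5 McFarland in saline, diluted 1:50 in MHB, added to wells, incubated 37 °C for 18 h. MIC is the lowest concentration with no growth. FIC = MIC in combination / MIC alone; FIC index = sum of both FICs.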

Pseudomonas aeruginosa [2] = test: Inhibition of RND efflux pump in Pseudomonas aeruginosa isolate […] assessed as potentiation of minocycline-induced antibacterial activity by measuring minocycline MIC at 0.25 times antibacterial MIC after 18 to 24 hrs by microbroth dilution assay (reference value: 64 ug/ml); settings: isolate P262-104354
In short: as §1, with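 “broth microdilution:” for “in MHB:”, “adjuvant” for “test agent”, “wells,” for “wells, incubated”, “FICI” for “FIC index”, “the two FICs; FICI ≤0.5 is synergy.” for “both FICs.”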

[3] = Toxicity in Galleria mellonella assessed as death at 100 mg/kg after 24 hrs relative to control; assay type: organism-based; settings: in vivo, read-out: Activity
Pseudomonas aeruginosa [4] = test: Inhibition of RND efflux pump in colistin-resistant Pseudomonas aeruginosa isolate 91433 assessed as potentiation of minocycline-induced antibacterial activity by measuring minocycline MIC at 0.25 times antibacterial MIC after 18 to 24 hrs by microbroth dilution assay (reference value: 32 ug/ml)
In short: as §1, with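 “broth microdilution:” for “in MHB:”, “adjuvant” for “test agent”, “wells,” for “wells, incubated”, “FICI” for “FIC index”, “the two FICs; FICI ≤0.5 is synergy.” for “both FICs.”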

[5] = test system: Pseudomonas aeruginosa PAO1; test: Inhibition of RND efflux pump in Pseudomonas aeruginosa PAO1 assessed as potentiation of minocycline-induced bactericidal activity up to 1 time antibacterial MIC after 9 hrs by serial dilution assay
Pseudomonas aeruginosa [6] = test: Inhibition of RND efflux pump in colistin-resistant Pseudomonas aeruginosa isolate 91433 assessed as potentiation of minocycline-induced antibacterial activity by measuring fold reduction in minocycline MIC at 0.25 times antibacterial MIC after 18 to 24 hrs by microbroth dilution assay
In short: as §1, with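 “broth microdilution:” for “in MHB:”, “adjuvant” for “test agent”, “wells,” for “wells, incubated”, “FICI” for “FIC index”, “the two FICs; FICI ≤0.5 is synergy.” for “both FICs.”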

[7] = test system: Pseudomonas aeruginosa PAO1; test: Inhibition of RND efflux pump in Pseudomonas aeruginosa PAO1 assessed as potentiation of minocycline-induced antibacterial activity by measuring ratio of minocycline MIC after 25 serial passages to minocycline MIC at sub-MIC after 18 to 24 hrs by microbroth dilution assay
[8] = Cytotoxicity against human JIMT1 cells assessed as reduction in cell viability after 24 hrs by MTS assay; assay type: cell-based, JIMT-1
[9] = Cytotoxicity against human DU145 cells assessed as reduction in cell viability after 24 hrs by MTS assay; assay type: cell-based, DU-145
Pseudomonas aeruginosa [10] = test: Inhibition of RND efflux pump in colistin-resistant Pseudomonas aeruginosa isolate 91433 assessed as potentiation of minocycline-induced antibacterial activity at 0.25 times antibacterial MIC after 18 to 24 hrs by checker board assay
In short: as §1, with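 “broth microdilution:” for “in MHB:”, “adjuvant” for “test agent”, “wells,” for “wells, incubated”, “FICI” for “FIC index”, “the two FICs; FICI ≤0.5 is synergy.” for “both FICs.”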

[11] = test system: Pseudomonas aeruginosa PAO1; test: Inhibition of RND efflux pump in Pseudomonas aeruginosa PAO1 assessed as potentiation of vancomycin-induced antibacterial activity […] by microbroth dilution assay
[12] = test system: Pseudomonas aeruginosa PAO1; test: Inhibition of RND efflux pump in Pseudomonas aeruginosa PAO1 assessed as potentiation of minocycline-induced antibacterial activity by measuring fold reduction in minocycline MIC at 8 ug/ml after 18 to 24 hrs by microbroth dilution assay relative to minocycline alone
In short: (§2)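 Absolute minocycline MIC taken from checkerboard broth dilution with a fixed 8 μg/mL adjuvant. Inoculum was a 0.5 McFarland saline suspension diluted 1:50 in MHB, incubated 37 °C for 18 h. MIC is the lowest concentration with no growth.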

Pseudomonas aeruginosa [13] = test: (§3) Inhibition of RND efflux pump in XDR Pseudomonas aeruginosa isolate P262-101856 infected in Galleria mellonella assessed as potentiation of minocycline-induced antibacterial activity by measuring larval survival rate at 37.5 mg/kg co-treated with 37.5 mg/kg minocycline measured after 24 hrs relative to control; assay type: organism-based
In short: (§4)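 G. mellonella larvae infected with 1.0 × 10^5/mL CFU of XDR P. aeruginosa 101856. A single-dose injection of agent, alone or with minocycline, given 2 h post-infection. Survival scored up to 24 h. 15 larvae per experiment from different batches, two experiments per dosage (n = 30). Significance 0 vs 24 h at P ≤ 0.05.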

Pseudomonas aeruginosa [14] = test: Inhibition of RND efflux pump in colistin-resistant Pseudomonas aeruginosa isolate 91433 assessed as potentiation of minocycline-induced antibacterial activity by measuring fold reduction in minocycline MIC at 8 ug/ml after 18 to 24 hrs by microbroth dilution assay
In short: as §1, with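 “broth microdilution:” for “in MHB:”, “adjuvant” for “test agent”, “wells,” for “wells, incubated”, “FICI” for “FIC index”, “the two FICs; FICI ≤0.5 is synergy.” for “both FICs.”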

Pseudomonas aeruginosa [15] = test: Antibacterial activity against XDR Pseudomonas aeruginosa isolate P262-101856 infected in Galleria mellonella assessed as protection against bacterial infection by measuring larval death at 75 mg/kg up to 24 hrs relative to control; assay type: functional; in short: as §4
Pseudomonas aeruginosa [16] = test: Inhibition of RND efflux pump in colistin-resistant Pseudomonas aeruginosa isolate 91433 assessed as potentiation of minocycline-induced antibacterial activity by measuring minocycline MIC at 8 ug/ml after 18 to 24 hrs by microbroth dilution assay (reference value: 32 ug/ml)
In short: as §1, with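 “broth microdilution:” for “in MHB:”, “adjuvant” for “test agent”, “wells,” for “wells, incubated”, “FICI” for “FIC index”, “the two FICs; FICI ≤0.5 is synergy.” for “both FICs.”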

Pseudomonas aeruginosa [17] = test: as §3, with “75” for “37.5”; assay type: organism-based; in short: as §4
Pseudomonas aeruginosa [18] = test: Inhibition of RND efflux pump in Pseudomonas aeruginosa isolate […] assessed as potentiation of minocycline-induced antibacterial activity by measuring minocycline MIC at 8 ug/ml after 18 to 24 hrs by microbroth dilution assay (reference value: 64 ug/ml); settings: isolate P262-104354; in short: as §2
[19] = Hemolytic activity against ovine erythrocytes at 1000 ug/ml after 30 mins relative to control; assay type: ADME, cell-based, Ovis aries, Erythrocyte; settings: sheep, read-out: Activity
Galleria mellonella = test: Toxicity in Galleria mellonella assessed as death at 200 mg/kg up to 96 hrs; assay type: organism-based; settings: in vivo
Pseudomonas aeruginosa [20] = test: Inhibition of RND efflux pump in Pseudomonas aeruginosa isolate P264-104354 assessed as potentiation of minocycline-induced antibacterial activity at 8 ug/ml after 18 to 24 hrs by checker board assay; in short: as §1
[21] = test system: Pseudomonas aeruginosa PAO1; test: Inhibition of RND efflux pump in Pseudomonas aeruginosa PAO1 assessed as potentiation of minocycline-induced bactericidal activity at 0.5 times antibacterial MIC up to 24 hrs by serial dilution assay
Pseudomonas aeruginosa [22] = test: Inhibition of RND efflux pump in colistin-resistant Pseudomonas aeruginosa isolate 91433 assessed as potentiation of minocycline-induced antibacterial activity at 8 ug/ml after 18 to 24 hrs by checker board assay
In short: as §1, with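 “broth microdilution:” for “in MHB:”, “adjuvant” for “test agent”, “wells,” for “wells, incubated”, “FICI” for “FIC index”, “the two FICs; FICI ≤0.5 is synergy.” for “both FICs.”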

Row | SMILES | Ratio [7] | fractional inhibitory concentration index (FICI) [11] | fold change (FC) [12] | fold change (FC) (Pseudomonas aeruginosa [14]) | Activity (Pseudomonas aeruginosa [15]) [%] | MIC (Pseudomonas aeruginosa [16]) [µg/mL] | Survival (Pseudomonas aeruginosa [17]) [%] | MIC (Pseudomonas aeruginosa [18]) [µg/mL] | hemolysis at 0.5 h, 1000 ug/ml [19] [%] | Activity (Galleria mellonella) | fractional inhibitory concentration index (FICI) (Pseudomonas aeruginosa [20]) | inhibition [21] | fractional inhibitory concentration index (FICI) (Pseudomonas aeruginosa [22]) | other results
1 | NC[C@H]1C[C@H](C(=O)N[C@H](CCc2ccccc2)C(=O)Nc2ccc3ccccc3c2)N(CCCCCCCCCCCCO[C@@H]2[C@@H](O[C@H]3O[C@H](CO)[C@@H](O)[C@H](N)[C@H]3O)[C@H](N)C[C@H](N)[C@H]2O[C@H]2O[C@H](CN)[C@@H](O)C[C@H]2N)C1 | 2 | < 0.15 | 64 |  |  |  |  |  |  |  |  |  |  | fractional inhibitory concentration index (FICI) (Pseudomonas aeruginosa [1]): 0.25; MIC (Pseudomonas aeruginosa [2]): < 0.5 µg/mL; mortality at 24 h [3]: 100%; MIC (Pseudomonas aeruginosa [4]): 0.25 µg/mL; inhibition [5]: Active; fold change (FC) (Pseudomonas aeruginosa [6]): 8 to 256; CC50 at 24 h [8]: > 30 µM; CC50 at 24 h [9]: > 30 µM; fractional inhibitory concentration index (FICI) (Pseudomonas aeruginosa [10]): 0.16
2 | Cl.Cl.Cl.Cl.Cl.Cl.Cl.NC[C@H]1O[C@H](O[C@H]2[C@H](OCCCCCCCCCCCCN3CCN(Cc4cccc5ccccc45)CC3)[C@@H](O[C@H]3O[C@H](CO)[C@@H](O)[C@H](N)[C@H]3O)[C@H](N)C[C@@H]2N)[C@H](N)C[C@@H]1O |  | < 0.15 | 16 | 8 to 256 | 100 | 0.25 | 77 | < 0.5 | ≤ 5 | Non-Toxic | 0.03 | Active | 0.13 | Survival (Pseudomonas aeruginosa [13]): 10%
3 | Cl.Cl.Cl.Cl.Cl.Cl.NC[C@H]1O[C@H](O[C@H]2[C@H](OCCCCCCCCCCCCN3CC[C@@H](c4ccc(F)cc4)[C@H](COc4ccc5c(c4)OCO5)C3)[C@@H](O[C@H]3O[C@H](CO)[C@@H](O)[C@H](N)[C@H]3O)[C@H](N)C[C@@H]2N)[C@H](N)C[C@@H]1O | 2 | < 0.15 |  | 8 to 256 | 100 | 0.25 | 56 | < 0.5 | ≤ 5 | Non-Toxic | 0.06 | Active | 0.19 | 
